Data: paper PMC8383301 (Molecular Pharmaceutics, 2021)
Entries after “also recorded” stand apart in the source; their conditions may differ. Read-outs that look alike come from different tables or passages of the source.

Experiments:
P-gp [1] = conditions: long-term exposure (60 days); rat brain microvascular endothelial cells in vitro; cited from earlier work
P-gp [2] = conditions: isolated brain capillaries in vitro; cited from earlier work
P-glycoprotein (P-gp) [3] = experiment: Western blot of P-gp expression in whole-brain tissue; format: in vivo, Wistar rats; conditions: MC111 4.5 or 6 mg/kg, 24 h
P-gp [4] = conditions: colo-320 cells; cited from earlier work
[5] = rat, in vivo, 4.5 mg/kg
P-glycoprotein (P-gp) [6] = tested on: P-glycoprotein (P-gp); design: species or system Wistar rats; conditions: rat, in vivo
[7] = tested on: breast cancer resistance protein (BCRP); conditions: colo-320 and MCF7 cells; cited from earlier work
[8] = tested on: pregnane X receptor (PXR); experiment: Western blot of PXR expression in whole-brain tissue; format: in vivo, Wistar rats
Procedure, shortened: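 Male Wistar rats (RjHan:WI) got a single i.v. tail-vein dose of 4.5 or 6 mg/kg (n = 6 each) or vehicle (n = 6) under isoflurane, 24 h before scanning. The vehicle was 5% DMSO, 10% PEG 300 and 85% water. Whole-brain tissue was extracted in cold RIPA with protease inhibitors (~10:1 v/w). Semidry transfer to PVDF ran 2 h; blocking was 1 h in 3% BSA/TBST. PXR was normalised to histone H3, and group means to control.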

[9] = Safety of MC111 administration to rats; format: in vivo; conditions: 6 mg/kg dose
P-gp [10] = conditions: SW480 human colon adenocarcinoma cells; cited from earlier work
P-gp [11] = conditions: caco-2 cells; cited from earlier work
P-gp [12] = conditions: enriched diet; mice models of AD; cited from earlier work
P-gp [13] = conditions: transgenic mouse model of human AD; treatment for 7 days; cited from earlier work

O=C1NC(=O)C(c2ccccc2)(c2ccccc2)N1 [phenytoin]
P-gp expression levels and P-gp function (P-gp [1]): increased

CCCC(CCC)C(=O)O [valproic acid]
P-gp expression levels and P-gp function (P-gp [1]): increased

CO[C@H]1/C=C/O[C@@]2(C)Oc3c(C)c(O)c4c(O)c(c(/C=N/N5CCN(C)CC5)c(O)c4c3C2=O)NC(=O)/C(C)=C\C=C\[C@H](C)[C@H](O)[C@@H](C)[C@@H](O)[C@@H](C)[C@H](OC(C)=O)[C@@H]1C [rifampin]
P-gp expression and function (P-gp [2]): increase

Oc1ccc(-c2ccc(CN3CCN(C4CCCCC4)CC3)cc2)cc1 [MC111, 4′-((4-cyclohexylpiperazin-1-yl)methyl)-[1,1′-biphenyl]-4-ol]
P-gp expression, treated vs control (P-glycoprotein (P-gp) [3]): did not detect changes; also recorded: no significant differences
[3H]verapamil efflux (P-gp function) (P-gp [4]): increase
Ke vs control group [5]: no significant differences
SUV–TAC of the whole brain, differences among the groups (P-glycoprotein (P-gp) [6]): did not find any significant differences
decrease of whole-brain K1 compared to the low-dose group (P-glycoprotein (P-gp) [6]): 29%
SUV40–60 min of the whole brain (P-glycoprotein (P-gp) [6]; 4.5 mg/kg): 0.45 ± 0.02
decrease of VT and K1 values compared to the control group (P-glycoprotein (P-gp) [6]; 4.5 mg/kg): not statistically significant
decrease of whole-brain K1 compared to controls (P-glycoprotein (P-gp) [6]; 4.5 mg/kg): 7%
decrease of whole-brain VT compared to controls (P-glycoprotein (P-gp) [6]; 4.5 mg/kg): 6%
K1 and VT values compared to the control group (P-glycoprotein (P-gp) [6]; 6 mg/kg): significant reduction
decrease of whole-brain K1 compared to controls (P-glycoprotein (P-gp) [6]; 6 mg/kg): 34%
BCRP function and expression [7]: activates
PXR expression levels, treated vs control [8]: did not detect any increase
PXR expression levels ([8]; high-dose group, MC111 6 mg/kg): tendency to lower levels
safety of administration [9]: safely administered
P-gp expression (P-gp [10]): increases

COc1cc2c(c(OC)c1OC)-c1ccc(OC)c(=O)cc1[C@@H](NC(C)=O)CC2 [colchicine]
P-gp expression (P-gp [11]): increased
P-gp function (P-gp [11]): without increasing

C=C1/C(=C\C=C2/CCC[C@]3(C)[C@@H]([C@H](C)CCCC(C)(C)O)CC[C@@H]23)C[C@@H](O)C[C@@H]1O [1,25-Dihydroxyvitamin D3]
Aβ deposition (P-gp [12]): reduced
P-gp function (P-gp [12]): induced

CC(=O)[C@H]1[C@H](C#N)C[C@H]2[C@@H]3CC=C4C[C@@H](O)CC[C@]4(C)[C@H]3CC[C@@]21C [pregnenolone-16α-carbonitrile]
P-gp function (P-gp [13]): restored

NC(=O)N1c2ccccc2C=Cc2ccccc21 [carbamazepine]
P-gp expression levels and P-gp function (P-gp [1]): increased

CC(C)=CCC[C@]1(C)[C@@H](CC=C(C)C)C[C@@]2(CC=C(C)C)C(=O)[C@]1(C(=O)C(C)C)C(=O)C(CC=C(C)C)=C2O [hyperforin]
P-gp expression and function (P-gp [2]): increase

CCC1(c2ccccc2)C(=O)NC(=O)NC1=O [phenobarbital]
P-gp expression levels and P-gp function (P-gp [1]): increased
